Measured values gathered from unrelated publications.
Compare with care: the assays were run in different laboratories.
Target: Proto-oncogene tyrosine-protein kinase Src (SRC, Homo sapiens, UniProt P12931)

With `C[C@@H](c1ccc(-n2cnc3c(N)ncnc32)cc1)N1CCc2nn(C)c(Cc3ccccc3)c2C1=O` the remaining binding was 98% (binding, competition with immobilised ligand; 0.1 µM).
For `Cc1c(NC(=O)c2cc(C(N)=O)nc3cc(F)ccc23)c(C(F)(F)F)nn1Cc1ccc(C#N)cc1`, the remaining binding was 81% (cell-free assay, competition with immobilised ligand; 1 µM).
`CN(C)c1nccc(-c2cnn3ncccc23)n1` has a remaining binding of 100% (binding; 1 µM).
`Nc1c(C(=O)NCc2ccc(C(=O)NCCCC3CCCCC3)cc2)cnn1-c1ccccc1` has a remaining binding of 100% (cell-free assay, competition with immobilised ligand; 0.1 µM).
With `C[C@H]1CCN(c2nccc(-c3cnn4ncccc34)n2)C1` the remaining binding was 100% (binding; 1 µM).
`CNC(=O)[C@@H]1CC[C@@H](n2c(-c3ccc4cnccc4c3)nc3ccc(C(=O)NCc4cccc(C(N)=O)c4)cc32)C1` has a remaining binding of 100% (binding, competition with immobilised ligand; 1 µM).
The remaining binding of `CN([C@@H]1CCc2c(CC(=O)O)c3cc(S(C)(=O)=O)ccc3n2C1)S(=O)(=O)c1ccc(F)cc1` is reported as 96% (cell-free assay, competition with immobilised ligand; 1 µM).
With `CN(c1nccc(-c2cnn3ncccc23)n1)C1CC1` the remaining binding was 100% (binding; 1 µM).
`O=C(c1ccc(Nc2ncc(Cl)c(-c3ccc(Cl)s3)n2)cc1)N1CCC(N2CCCC2)CC1` gave a remaining binding of 77% (binding, competition with immobilised ligand; 1 µM).
`CN(C)c1ncc(F)c(-c2cnn3ncccc23)n1` has a remaining binding of 79% (binding; 1 µM).
For `O=C(Nc1c[nH]nc1C(=O)NC1CCNCC1)c1cc(F)cc(F)c1`, the remaining binding was 100% (binding, competition with immobilised ligand; 1 µM).
For `O=C(c1ccc(Nc2ncc(Cl)c(-c3cc4ccccc4s3)n2)cc1)N1CCC(N2CCCC2)CC1`, the remaining binding was 62% (binding, competition with immobilised ligand; 1 µM).
`N[C@H]1CCN(c2nccc(-c3cnn4ncccc34)n2)C1` gave a remaining binding of 88% (binding; 1 µM).
`CC(C)(C)c1ccc(-c2nc(CBr)nn2-c2cccc(O)c2)cc1` gave a remaining binding of 79% (cell-free assay, competition with immobilised ligand; 10 µM).
For `COc1cnc(Nc2cccc(S(N)(=O)=O)c2)nc1N1CCN(c2ccccc2)CC1`, the remaining binding was 100% (binding, competition with immobilised ligand; 1 µM).
`CN(C)c1ncnc(-c2ccc3nc(Nc4cc(CN5CCN(C(=O)CC(F)(F)F)CC5)ccn4)[nH]c3c2)c1Cl` has a remaining binding of 100% (cell-free assay, competition with immobilised ligand; 1 µM).
The remaining binding of `c1cnn2ncc(-c3ccnc(N4CCC45COC5)n3)c2c1` is reported as 100% (binding; 1 µM).
`c1cncc(-c2cccc(Nc3nccc(NC4CCCCC4)n3)c2)c1` has a remaining binding of 2.2% (binding, competition with immobilised ligand; 10 µM).
For `Nc1ncc2c(n1)-c1c([nH]c3ccc(C#CC4CC4)cc13)CCCC2`, the remaining binding was 100% (binding, competition with immobilised ligand; 1 µM).
The remaining binding of `CN(C(=O)c1ccccc1)c1cc(N(C)c2ccc3c(c2)CCc2ccc(C(=O)NCCN4CCOCC4)cc2C3=O)ccc1F` is reported as 98% (cell-free assay, competition with immobilised ligand; 1 µM).
`COc1ccnn2ncc(-c3ccnc(N(C)C)n3)c12` gave a remaining binding of 100% (binding; 1 µM).
With `COc1cc(-c2cn(C3CCc4ccccc4N(CC(F)(F)F)C3=O)nn2)ccc1-n1ccc(C)n1` (stereo not shown) the remaining binding was 100% (cell-free assay, competition with immobilised ligand; 1 µM).
`O=C(NCCCN1CCOCC1)c1ccc(Nc2ncc(Cl)c(-c3ccc(Cl)s3)n2)cc1` has a remaining binding of 100% (binding, competition with immobilised ligand; 1 µM).
`C[C@@H](c1cccc(C#N)c1)n1cc(Cl)cc(C(N)=O)c1=N` has a remaining binding of 99% (cell-free assay, competition with immobilised ligand; 1 µM).
`FC(F)(F)Oc1cccc(-c2cnc3ccc(-c4ccncc4)nn23)c1` has a remaining binding of 56% (binding, competition with immobilised ligand; 5 µM).
